ChEMBL document CHEMBL3108710, “Discovery of a novel class of dimeric Smac mimetics as potent IAP antagonists resulting in a clinical candidate for the treatment of cancer (AZD5582)” (J Med Chem, 2013)
Converted amounts (≈) assume the structure as drawn. The source made the active and inactive calls. The rule behind the calls is not given here.

Legend:
[1] = system: MDA-MB-231; experiment: Antiproliferative activity against human MDA-MB-231 cells assessed as growth inhibition after 48 hrs by Alamar Blue assay; type: functional; details: MDA-MB-231, 48 h
[2] = target: T1, Baculoviral IAP repeat-containing protein 2 (Homo sapiens, UniProt Q13490); experiment: Binding affinity to cIAP1 in human MDA-MB-231 cells assessed as induction of protein degradation after 1 hr by ELISA; type: cell-based
T1 sequence (Q13490 whole entry, the tested form may be a part): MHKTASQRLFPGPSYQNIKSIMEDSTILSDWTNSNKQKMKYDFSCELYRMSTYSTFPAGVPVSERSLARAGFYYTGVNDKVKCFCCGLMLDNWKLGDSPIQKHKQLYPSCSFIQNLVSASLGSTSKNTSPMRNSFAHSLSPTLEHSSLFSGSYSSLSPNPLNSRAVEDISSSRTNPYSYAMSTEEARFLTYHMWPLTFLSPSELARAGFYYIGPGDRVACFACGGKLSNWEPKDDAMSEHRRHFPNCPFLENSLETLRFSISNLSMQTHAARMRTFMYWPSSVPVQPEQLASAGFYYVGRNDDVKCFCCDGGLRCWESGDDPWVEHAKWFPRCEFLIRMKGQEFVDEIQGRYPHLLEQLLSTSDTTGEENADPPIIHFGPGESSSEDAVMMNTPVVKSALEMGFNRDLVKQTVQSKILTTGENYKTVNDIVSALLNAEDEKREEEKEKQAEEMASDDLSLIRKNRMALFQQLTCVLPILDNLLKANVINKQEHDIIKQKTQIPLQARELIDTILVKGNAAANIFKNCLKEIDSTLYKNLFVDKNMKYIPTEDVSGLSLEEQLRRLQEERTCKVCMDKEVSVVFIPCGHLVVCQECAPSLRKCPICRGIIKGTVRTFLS

[3] = target: E3 ubiquitin-protein ligase XIAP (Homo sapiens, UniProt P98170); experiment: Displacement of AbuRPFK-5FAM from GST-tagged XIAP BIR3 domain (N252 to E350) (unknown origin) after 20 mins by fluorescence polarization assay
E3 ubiquitin-protein ligase XIAP, sequence (P98170 whole entry, the tested form may be a part): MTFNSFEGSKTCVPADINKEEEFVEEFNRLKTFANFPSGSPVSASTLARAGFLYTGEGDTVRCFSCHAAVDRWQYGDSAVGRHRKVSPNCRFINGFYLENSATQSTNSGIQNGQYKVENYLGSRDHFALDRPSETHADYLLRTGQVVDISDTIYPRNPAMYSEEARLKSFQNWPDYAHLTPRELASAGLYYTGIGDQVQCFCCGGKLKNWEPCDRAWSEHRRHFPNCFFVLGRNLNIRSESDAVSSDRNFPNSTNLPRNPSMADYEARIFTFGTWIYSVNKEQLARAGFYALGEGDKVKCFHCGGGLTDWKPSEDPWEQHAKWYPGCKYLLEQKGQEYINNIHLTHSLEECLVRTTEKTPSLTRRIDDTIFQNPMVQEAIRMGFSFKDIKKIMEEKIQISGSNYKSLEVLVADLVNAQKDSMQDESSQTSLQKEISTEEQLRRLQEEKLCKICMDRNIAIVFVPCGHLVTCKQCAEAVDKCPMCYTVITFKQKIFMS
Summary of the method: (§1)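 Competitive fluorescence polarization binding assay. Measures displacement of a 5-carboxyfluorescein-tagged synthetic peptide from the AVPI groove of the isolated BIR domain.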

[4] = target: T1, Baculoviral IAP repeat-containing protein 2; experiment: Displacement of AbuRPFK-5FAM from GST-tagged cIAP1 BIR3 domain (L250 to G350) (unknown origin) after 20 mins by fluorescence polarization assay; summary of the method: as §1
[5] = Fraction unbound in human plasma at 10 uM by equilibrium dialysis method; type: ADME, cell-free
[6] = Aqueous equilibrium solubility of compound in phosphate buffer at pH 7.4 after 24 hrs by HPLC-UV analysis; type: physicochemical
[7] = AUC in Han Wistar rat at 0.2 mg/kg, iv by LC-MS/MS analysis; type: ADME, organism-based; design: dose 0.2 mg/kg, route intravenous; details: plasma
Summary of the method: (§2)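 Rat PK after a single intravenous bolus. Parameters derived from plasma levels: total plasma clearance, steady-state volume of distribution, half-life and AUC.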

[8] = Elimination half life in Han Wistar rat at 0.2 mg/kg, iv by LC-MS/MS analysis; type: ADME, organism-based; design: dose 0.2 mg/kg, route intravenous; details: in vivo, read-out: beta t1/2 (converted); summary of the method: as §2
[9] = Volume of distribution at steady state in Han Wistar rat at 0.2 mg/kg, iv by LC-MS/MS analysis; type: ADME, organism-based; design: dose 0.2 mg/kg, route intravenous; details: in vivo, read-out: Vdss; summary of the method: as §2
[10] = Total plasma clearance in Han Wistar rat at 0.2 mg/kg, iv by LC-MS/MS analysis; type: ADME, organism-based; design: dose 0.2 mg/kg, route intravenous; summary of the method: as §2
[11] = AUC in Han Wistar rat at 0.5 mg/kg, iv by LC-MS/MS analysis; type: ADME, organism-based; design: dose 0.5 mg/kg, route intravenous; details: plasma; summary of the method: as §2
[12] = Elimination half life in Han Wistar rat at 0.5 mg/kg, iv by LC-MS/MS analysis; type: ADME, organism-based; design: dose 0.5 mg/kg, route intravenous; details: in vivo, read-out: beta t1/2 (converted); summary of the method: as §2
[13] = Volume of distribution at steady state in Han Wistar rat at 0.5 mg/kg, iv by LC-MS/MS analysis; type: ADME, organism-based; design: dose 0.5 mg/kg, route intravenous; details: in vivo, read-out: Vdss; summary of the method: as §2
[14] = Total plasma clearance in Han Wistar rat at 0.5 mg/kg, iv by LC-MS/MS analysis; type: ADME, organism-based; design: dose 0.5 mg/kg, route intravenous; summary of the method: as §2
[15] = Apparent permeability from apical to basolateral side in human Caco2 cells; type: ADME, cell-based; details: Caco-2

| GI50 [1] [nM] | EC50 [2] [nM] | Structure (SMILES) | also measured |
| --- | --- | --- | --- |
| 2190 | > 370 | C#CCO[C@@H]1CCc2ccccc2[C@H]1NC(=O)[C@@H]1CCCN1C(=O)[C@@H](NC(=O)[C@H](C)NC)C(C)(C)C | IC50 [3]: 1310 nM; IC50 [4]: 290 nM |
| 192 | 126 | C#CCO[C@H]1CCc2ccccc2[C@H]1NC(=O)[C@@H]1CCCN1C(=O)[C@@H](NC(=O)[C@H](C)NC)C(C)(C)C | IC50 [3]: 600 nM; IC50 [4]: 40 nM |
| 61 | 2 | CN[C@@H](C)C(=O)N[C@H](C(=O)N1CCC[C@H]1C(=O)N[C@@H]1c2ccccc2CC[C@H]1OCC#CC#CCO[C@@H]1CCc2ccccc2[C@H]1NC(=O)[C@@H]1CCCN1C(=O)[C@@H](NC(=O)[C@H](C)NC)C(C)(C)C)C(C)(C)C | – |
| < 0.1 | 0.2 | CN[C@@H](C)C(=O)N[C@H](C(=O)N1CCC[C@H]1C(=O)N[C@H]1c2ccccc2C[C@@H]1OCC#CC#CCO[C@H]1Cc2ccccc2[C@@H]1NC(=O)[C@@H]1CCCN1C(=O)[C@@H](NC(=O)[C@H](C)NC)C1CCCCC1)C1CCCCC1 | – |
| 0.1 | 0.5 | CN[C@@H](C)C(=O)N[C@H](C(=O)N1CSC[C@H]1C(=O)N[C@H]1c2ccccc2C[C@H]1OCC#CC#CCO[C@@H]1Cc2ccccc2[C@@H]1NC(=O)[C@@H]1CSCN1C(=O)[C@@H](NC(=O)[C@H](C)NC)C(C)(C)C)C(C)(C)C | fraction unbound at 10 µM [5]: 0.107; solubility thermodynamic at 24 h [6]: 268 µM (≈ 268 µg/mL) |
| 76 | > 370 | CN[C@@H](C)C(=O)N[C@H](C(=O)N1CCC[C@H]1C(=O)N[C@H]1c2ccccc2C[C@H]1OCC#CC#CCO[C@@H]1Cc2ccccc2[C@@H]1NC(=O)[C@@H]1CCCN1C(=O)[C@@H](NC(=O)[C@H](C)NC)C1CCN(C(C)=O)CC1)C1CCN(C(C)=O)CC1 | – |
| 0.1 | 0.2 | CN[C@@H](C)C(=O)N[C@H](C(=O)N1CSC[C@H]1C(=O)N[C@H]1c2ccccc2C[C@H]1OCC#CC#CCO[C@@H]1Cc2ccccc2[C@@H]1NC(=O)[C@@H]1CSCN1C(=O)[C@@H](NC(=O)[C@H](C)NC)C1CCCCC1)C1CCCCC1 | fraction unbound at 10 µM [5]: 0.011; solubility thermodynamic at 24 h [6]: < 1 µM |
| 0.1 | 0.2 | CN[C@@H](C)C(=O)N[C@H](C(=O)N1CCC[C@H]1C(=O)N[C@H]1c2ccccc2CC[C@H]1OCC#CC#CCO[C@@H]1CCc2ccccc2[C@@H]1NC(=O)[C@@H]1CCCN1C(=O)[C@@H](NC(=O)[C@H](C)NC)C(C)(C)C)C(C)(C)C | AUC [7]: 0.03 µg·h/mL; half-life [8]: 0.5 h; Vd [9]: 1.9 L/kg; clearance [10]: 6.66 L/h/kg; solubility thermodynamic at 24 h [6]: > 1000 µM |
| 16 | 4 | C#CCO[C@@H]1CCc2ccccc2[C@@H]1NC(=O)[C@@H]1CCCN1C(=O)[C@@H](NC(=O)[C@H](C)NC)C(C)(C)C | IC50 [3]: 19 nM; IC50 [4]: 10 nM |
| 45 | 10 | C#CCO[C@H]1CCc2ccccc2[C@@H]1NC(=O)[C@@H]1CCCN1C(=O)[C@@H](NC(=O)[C@H](C)NC)C(C)(C)C | IC50 [3]: 95 nM; IC50 [4]: 14 nM |
| 0.2 | 3 | CN[C@@H](C)C(=O)N[C@H](C(=O)N1CCC[C@H]1C(=O)N[C@H]1c2ccccc2C[C@H]1NC(=O)CCCCCCCCC(=O)N[C@@H]1Cc2ccccc2[C@@H]1NC(=O)[C@@H]1CCCN1C(=O)[C@@H](NC(=O)[C@H](C)NC)C1CCCCC1)C1CCCCC1 | inhibition [4]: Active |
| > 370 | > 370 | CN[C@@H](C)C(=O)N[C@H](C(=O)N1CCC[C@H]1C(=O)N[C@H]1c2ccccc2C[C@H]1OCC#CC#CCO[C@@H]1Cc2ccccc2[C@@H]1NC(=O)[C@@H]1CCCN1C(=O)[C@@H](NC(=O)[C@H](C)NC)C1CCNCC1)C1CCNCC1 | – |
| 0.1 | 0.2 | CN[C@@H](C)C(=O)N[C@H](C(=O)N1CCC[C@H]1C(=O)N[C@@H]1CCN(CC#CC#CCN2CC[C@@H](NC(=O)[C@@H]3CCCN3C(=O)[C@@H](NC(=O)[C@H](C)NC)C3CCCCC3)c3ccccc32)c2ccccc21)C1CCCCC1 | AUC [7]: 0.04 µg·h/mL; half-life [8]: 0.6 h; Vd [9]: 1.2 L/kg; clearance [10]: 4.08 L/h/kg |
| 97 | 4 | CN[C@@H](C)C(=O)N[C@H](C(=O)N1CCC[C@H]1C(=O)N[C@@H]1c2ccccc2CC[C@@H]1OCC#CC#CCO[C@H]1CCc2ccccc2[C@H]1NC(=O)[C@@H]1CCCN1C(=O)[C@@H](NC(=O)[C@H](C)NC)C(C)(C)C)C(C)(C)C | – |
| 6 | 124 | CN[C@@H](C)C(=O)N[C@H](C(=O)N1CCC[C@H]1C(=O)N[C@H]1c2ccccc2C[C@H]1NC(=O)c1ccc(C(=O)N[C@@H]2Cc3ccccc3[C@@H]2NC(=O)[C@@H]2CCCN2C(=O)[C@@H](NC(=O)[C@H](C)NC)C2CCCCC2)cc1)C1CCCCC1 | AUC [11]: 0.23 µg·h/mL; half-life [12]: 6.6 h; Vd [13]: 1.4 L/kg; clearance [14]: 2.22 L/h/kg; inhibition [4]: Active |
| 0.3 | 0.6 | CN[C@@H](C)C(=O)N[C@H](C(=O)N1CCC[C@H]1C(=O)N[C@H]1c2ccccc2CC[C@@H]1OCC#CC#CCO[C@H]1CCc2ccccc2[C@@H]1NC(=O)[C@@H]1CCCN1C(=O)[C@@H](NC(=O)[C@H](C)NC)C(C)(C)C)C(C)(C)C | – |
| > 370 | > 370 | CN[C@@H](C)C(=O)N[C@@H](CCCCN)C(=O)N1CCC[C@H]1C(=O)N[C@H]1c2ccccc2C[C@H]1OCC#CC#CCO[C@@H]1Cc2ccccc2[C@@H]1NC(=O)[C@@H]1CCCN1C(=O)[C@H](CCCCN)NC(=O)[C@H](C)NC | – |
| 13 | 5 | CN[C@@H](C)C(=O)N[C@H](C(=O)N1CCC[C@H]1C(=O)NC1(C(=O)NCC#CC#CCNC(=O)C2(NC(=O)[C@@H]3CCCN3C(=O)[C@@H](NC(=O)[C@H](C)NC)C3CCCCC3)Cc3ccccc3C2)Cc2ccccc2C1)C1CCCCC1 | – |
| > 370 | > 370 | CN[C@@H](C)C(=O)N[C@H](C(=O)N1CCC[C@H]1C(=O)N[C@H]1c2ccccc2C[C@H]1OCC#CC#CCO[C@@H]1Cc2ccccc2[C@@H]1NC(=O)[C@@H]1CCCN1C(=O)[C@@H](NC(=O)[C@H](C)NC)C1CCN(CCO)CC1)C1CCN(CCO)CC1 | – |
| 0.1 | 0.1 | CN[C@@H](C)C(=O)N[C@H](C(=O)N1[C@H](C(=O)N[C@H]2c3ccccc3C[C@H]2OCC#CC#CCO[C@@H]2Cc3ccccc3[C@@H]2NC(=O)[C@@H]2C[C@@H]3C[C@@H]3N2C(=O)[C@@H](NC(=O)[C@H](C)NC)C2CCCCC2)C[C@@H]2C[C@@H]21)C1CCCCC1 | fraction unbound at 10 µM [5]: < 0.01; solubility thermodynamic at 24 h [6]: 48 µM (≈ 49.9 µg/mL) |
| 0.6 | 15 | CN[C@@H](C)C(=O)N[C@H](C(=O)N1CCC[C@H]1C(=O)N[C@H]1c2ccccc2C[C@H]1NC(=O)c1ccc(-c2ccc(C(=O)N[C@@H]3Cc4ccccc4[C@@H]3NC(=O)[C@@H]3CCCN3C(=O)[C@@H](NC(=O)[C@H](C)NC)C3CCCCC3)cc2)cc1)C1CCCCC1 | inhibition [4]: Active |
| 0.1 | 0.3 | CN[C@@H](C)C(=O)N[C@H](C(=O)N1CC=C[C@H]1C(=O)N[C@H]1c2ccccc2C[C@H]1OCC#CC#CCO[C@@H]1Cc2ccccc2[C@@H]1NC(=O)[C@@H]1C=CCN1C(=O)[C@@H](NC(=O)[C@H](C)NC)C1CCCCC1)C1CCCCC1 | fraction unbound at 10 µM [5]: 0.029; solubility thermodynamic at 24 h [6]: 77 µM (≈ 77.9 µg/mL) |
| < 0.1 | 0.6 | CN[C@@H](C)C(=O)N[C@H](C(=O)N1CSC2(CC2)[C@H]1C(=O)N[C@H]1c2ccccc2C[C@H]1OCC#CC#CCO[C@@H]1Cc2ccccc2[C@@H]1NC(=O)[C@H]1N(C(=O)[C@@H](NC(=O)[C@H](C)NC)C2CCCCC2)CSC12CC2)C1CCCCC1 | fraction unbound at 10 µM [5]: < 0.01; solubility thermodynamic at 24 h [6]: < 1 µM |
| 0.4 | 2 | CN[C@@H](C)C(=O)N[C@H](C(=O)N1CCC[C@H]1C(=O)N[C@H]1c2ccccc2C[C@H]1OCC#CC#CCO[C@@H]1Cc2ccccc2[C@@H]1NC(=O)[C@@H]1CCCN1C(=O)[C@@H](NC(=O)[C@H](C)NC)C(C)C)C(C)C | AUC [7]: 0.076 µg·h/mL; half-life [8]: 1.6 h; Vd [9]: 2.3 L/kg; clearance [10]: 2.64 L/h/kg |

| Structure (SMILES) | GI50 [1] [nM] | EC50 [2] [nM] | also measured |
| --- | --- | --- | --- |
| CN[C@@H](C)C(=O)N[C@H](C(=O)N1CCC[C@H]1C(=O)N[C@H]1c2ccccc2C[C@H]1OCC#CC#CCO[C@@H]1Cc2ccccc2[C@@H]1NC(=O)[C@@H]1CCCN1C(=O)[C@@H](NC(=O)[C@H](C)NC)C(C)(C)C)C(C)(C)C | < 2.4 | 0.4 | Papp A→B [15]: < 1 nm/s; solubility thermodynamic at 24 h [6]: > 1000 µM |
